A short description of assay [1]: Concentration for 50% cytotoxicity towards malignant cells expressed in HSG neoplastic cell line. It is filed as functional. The following applies: Homo sapiens. The essentials:
(§1)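 Human oral squamous carcinoma HSC-2 and HSC-3 and submandibular gland carcinoma HSG cells were grown in DMEM with 10% heat-inactivated FBS. Near-confluent cells were exposed to various compound concentrations for 24 h. Viable cells were read by MTT (absorbance of stained lysate at 540). CC50 came from dose-response curves as the mean of duplicates.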

Assay [2] can be described thus: Effect of compound on multidrug resistance in murine L-5178 cells at 40 ug/ml concentration; expressed as fluorescence activity ratio (treated/untreated cells). The format is functional, Mus musculus.
The nature of assay [3]: Effect of compound on multidrug resistance in colon320 neoplasm cells at 4 ug/ml concentration; expressed as fluorescence activity ratio (treated/untreated cells). It is filed as functional, Homo sapiens.
Assay [4] is described as follows: Effect of compound on multidrug resistance in colon320 neoplasm cells at 40 ug/ml concentration; expressed as fluorescence activity ratio (treated/untreated cells). The format is functional, Homo sapiens.
Assay [5] in a line: Effect of compound on multidrug resistance in murine L-5178 cells at 4 ug/ml concentration; expressed as fluorescence activity ratio (treated/untreated cells). The format is functional, Mus musculus.
Assay [6] is described as follows: Selectivity index of compound towards human malignant cell lines. It is filed as functional.
For a further assay, the system named is HL-60. As to the kind of experiment: Concentration for 50% cytotoxicity towards malignant cells expressed in HL-60 neoplastic cell line. It is filed as functional. The following applies: Homo sapiens. In a few lines:
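Human promyelocytic leukaemia HL-60 cells were grown in RPMI1640 with 10% FBS and exposed to various compound concentrations for 24 h. Viable cell number was counted by trypan blue exclusion. CC50 was taken from dose-response curves, mean of duplicate determinations.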

Assay [7] can be described thus: Concentration for 50% cytotoxicity towards malignant cells expressed in HSC-2 neoplastic cell line. It is filed as functional. The following applies: Homo sapiens. In a few lines:
as §1

The test system of a further assay is HSC-3. Briefly: Concentration for 50% cytotoxicity towards malignant cells expressed in HSC-3 neoplastic cell line. It is filed as functional. The following applies: Homo sapiens. In a few lines: as §1
Assay [8] is described as follows: Concentration for 50% cytotoxicity towards nonmalignant cells expressed in HPC normal pulp cells. Conditions: Homo sapiens.
The nature of assay [9]: Concentration for 50% cytotoxicity towards nonmalignant cells expressed in HGF normal gingival fibroblasts. The following applies: Homo sapiens.
Assay [10] in a line: Concentration for 50% cytotoxicity towards nonmalignant cells expressed in HPLF normal periodontal ligament fibroblasts. The following applies: Homo sapiens.

As usually defined, the CC50 is the concentration giving 50% cytotoxicity. High values mean better tolerance by the cells, low ones harm at low concentration.

`COc1cc(/C=C2\CC/C(=C\c3ccc([N+](=O)[O-])cc3)C2=O)cc(OC)c1OC`: the CC50 (in assay [1]; with HL-60; in [7]; with HSC-3; in assay [8]; in assay [9]) was greater than 400 µM each time. For the same compound, the CC50 in assay [10] is greater than 400 µM. For the same compound, the Effect in [2] came to 6.62; in [3], 1.96; in [4], 1.28; in assay [5] it was 3.06. This compound had an SI in [6] of roughly 1.

`COc1ccc(/C=C2\CCC/C(=C\c3ccc([N+](=O)[O-])cc3)C2=O)cc1OC`: the CC50 was 13 µM in assay [1]; 4.3 µM in the assay on HL-60; 2.3 µM in [7]; 4.4 µM with HSC-3; 82 µM in assay [8]; 53 µM in assay [9]. Half-maximal cytotoxicity in assay [10] (CC50) was put at 95 µM. Also, the Effect in assay [2] is 47.3; in assay [3] it was 6.12; in assay [4], 4.62; in assay [5], 20.4. The SI in assay [6] was 13.

Turning to `O=C1/C(=C/c2ccc(O)cc2)CCC/C1=C\c1ccc([N+](=O)[O-])cc1`, the CC50 in [1] was greater than 400 µM; with HL-60 it was 4.4 µM; in assay [7], 8.1 µM; in the assay on HSC-3, 13 µM; in assay [8], greater than 400 µM; in assay [9], greater than 400 µM. In assay [10], this compound returned a CC50 greater than 400 µM. In addition, the Effect in [2] turned out to be 0.97; in assay [3], 1.15; in assay [4] it was 0.6; in assay [5] it was 0.94. The same compound gave an SI in assay [6] of roughly 3.8.

As for `COc1cc(/C=C2\Cc3ccccc3/C(=C\c3ccc([N+](=O)[O-])cc3)C2=O)cc(OC)c1OC`, the CC50 in assay [1] is 3 µM; in the assay on HL-60, 0.55 µM; in assay [7] it was 0.55 µM; in the assay on HSC-3, 2.9 µM; in assay [8] it was greater than 400 µM; in assay [9], greater than 400 µM. In assay [10], this compound displayed a CC50 greater than 400 µM. The Effect came to 120 in [2], 10.9 in [3], 13 in [4] and 134 in assay [5]. The SI in [6] was greater than 229.

Regarding `COc1cc(/C=C2/C(=O)/C(=C/c3ccc([N+](=O)[O-])cc3)c3ccccc32)cc(OC)c1OC`, the CC50 in assay [1] is greater than 400 µM; in the assay on HL-60, 318 µM; in assay [7], 221 µM; with HSC-3, greater than 400 µM; in assay [8] it was 153 µM; in [9] it was 89 µM. The CC50 in [10] was greater than 400 µM. The compound also gave an SI in [6] of roughly 0.6.

`O=C1/C(=C/c2ccc(Cl)cc2)CCC/C1=C\c1ccc([N+](=O)[O-])cc1`: the CC50 in assay [1] stood at 15 µM; in the assay on HL-60, 4.1 µM; in [7], 1.5 µM; in the assay on HSC-3, 4.6 µM; in [8] it was 345 µM; in [9], 191 µM. For the same compound, the CC50 in assay [10] amounted to 332 µM. Besides, the Effect in assay [2] came to 0.94; in assay [3] it was 0.6; in assay [4], 0.53; in [5] it was 1.16. The compound further gave an SI in assay [6] of 46.

For the compound `COc1cc(/C=C2\CCC/C(=C\c3ccc([N+](=O)[O-])cc3)C2=O)ccc1O`, the CC50 in assay [1] was 11 µM; in the assay with HL-60, 3.4 µM; in assay [7], 2.8 µM; with HSC-3, 5.2 µM; in [8], greater than 400 µM; in assay [9] it was 165 µM. Further, the CC50 in assay [10] amounted to 171 µM. Moreover, the Effect in assay [2] was found to be 0.83; in assay [3] it was 1.98; in assay [4], 1.13; in assay [5], 1.5. In assay [6], this compound showed an SI greater than 44.

Turning to `COc1ccc(/C=C2\Cc3ccccc3/C(=C\c3ccc([N+](=O)[O-])cc3)C2=O)cc1OC`, the CC50 in assay [1] was 4.4 µM; with HL-60, 0.56 µM; in [7], 0.92 µM; in the assay on HSC-3, 4.2 µM; in assay [8] it was greater than 400 µM; in assay [9], greater than 400 µM. Also, the CC50 in assay [10] is greater than 400 µM. The Effect in [2] worked out at 55.9; in [3], 7.19; in [4], 11.4; in assay [5], 44.1. This compound also showed an SI in [6] greater than 159.

Turning to `O=C1/C(=C/c2ccc(O)cc2)Cc2ccccc2/C1=C\c1ccc([N+](=O)[O-])cc1`, the CC50 in assay [1] is 11 µM; in the assay on HL-60, 2.5 µM; in [7] it was 5.2 µM; in the assay with HSC-3, 14 µM; in assay [8], 113 µM; in [9], 85 µM. Moreover, the midpoint of cytotoxicity in [10], the CC50, lay at 75 µM. Also, the Effect in assay [2] worked out at 39.3; in assay [3], 1.99; in assay [4] it was 11.7; in assay [5] it was 135. This compound also registered an SI in [6] of 12.

`COc1cc(/C=C2\Cc3ccccc3/C(=C\c3ccc([N+](=O)[O-])cc3)C2=O)ccc1O`: the CC50 worked out at 5.8 µM in [1]; 0.95 µM in the assay on HL-60; 1.45 µM in [7]; 3.8 µM in the assay on HSC-3; 83 µM in assay [8]; 33 µM in assay [9]. This compound returned a CC50 in [10] of 21 µM. Moreover, the Effect is 123 in assay [2], 3.38 in [3], 6.2 in assay [4] and 51.8 in [5]. In assay [6], this compound returned an SI of 15.

Regarding `O=C1/C(=C/c2ccc([N+](=O)[O-])cc2)CCC/C1=C\c1ccc2c(c1)OCO2`, the CC50 is greater than 400 µM in assay [1]; greater than 400 µM in the assay with HL-60; 308 µM in [7]; 189 µM in the assay with HSC-3; 391 µM in assay [8]; greater than 400 µM in assay [9]. In assay [10], this compound yielded a CC50 of 330 µM. Also, the Effect in assay [2] was found to be 1.23; in assay [3] it was 0.67; in assay [4] it was 0.59; in assay [5], 0.91. For the same compound, the SI in [6] was roughly 1.2.

Consider `COc1ccc(/C=C2\CCC/C(=C\c3ccc([N+](=O)[O-])cc3)C2=O)cc1`, for which the CC50 (in [1]; in the assay with HL-60; in [7]; with HSC-3; in assay [8]; in assay [9]) was greater than 400 µM in each case. The compound also registered a CC50 in [10] greater than 400 µM. The Effect in assay [2] is recorded as 0.82; in assay [3], 0.5; in [4], 0.58; in [5], 0.76. Moreover, in assay [6], the SI was roughly 1.

With `COc1cc(/C=C2\CCC/C(=C\c3ccc([N+](=O)[O-])cc3)C2=O)cc(OC)c1OC`, the CC50 in assay [1] is 8.3 µM; in the assay with HL-60, 1.1 µM; in assay [7] it was 0.76 µM; in the assay on HSC-3, 4.7 µM; in assay [8] it was 347 µM; in assay [9] it was 336 µM. It took 378 µM to reach half-maximal cytotoxicity in assay [10] (CC50). In addition, the Effect in [2] worked out at 75.1; in assay [3], 7.43; in assay [4], 4.38; in assay [5], 15.6. Further, in assay [6], the SI stood at 95.

In the case of `COc1ccc(/C=C2\Cc3ccccc3/C(=C\c3ccc([N+](=O)[O-])cc3)C2=O)cc1`, the CC50 is 47 µM in [1]; 4.4 µM in the assay on HL-60; 11 µM in assay [7]; 32 µM with HSC-3; greater than 400 µM in assay [8]; greater than 400 µM in assay [9]. In assay [10], this compound yielded a CC50 greater than 400 µM. Also, the Effect in [2] was 7.68; in assay [3] it was 2.22; in assay [4] it was 4.3; in [5], 4.36. In [6], this compound gave an SI greater than 17.

Take `COc1ccc(/C=C2\CC/C(=C\c3ccc([N+](=O)[O-])cc3)C2=O)cc1`: the CC50 in assay [1] is greater than 400 µM; in the assay on HL-60, greater than 400 µM; in assay [7], 63 µM; with HSC-3, greater than 400 µM; in [8], greater than 400 µM; in [9] it was greater than 400 µM. The CC50 in assay [10] is greater than 400 µM. The Effect stood at 0.69 in assay [2], 0.63 in [3], 0.37 in [4] and 0.59 in assay [5]. Besides, in [6], the SI was roughly 1.3.

With `COc1cccc2c1C(=O)c1c(O)c3c(c(O)c1C2=O)C[C@@](O)(C(=O)CO)C[C@@H]3O[C@H]1C[C@H](N)[C@H](O)[C@H](C)O1` [DOXORUBICIN], the CC50 in assay [1] was 1.9 µM; with HL-60, 0.47 µM; in assay [7], 0.68 µM; in the assay with HSC-3, 2.9 µM; in assay [8] it was 414 µM; in assay [9], 233 µM. This compound also gave a CC50 in assay [10] greater than 400 µM. The compound further came in with an SI in assay [6] greater than 235.

These data come from ChEMBL document CHEMBL1141909, “3-Arylidene-1-(4-nitrophenylmethylene)-3,4-dihydro-1H-naphthalen-2-ones and related compounds displaying selective toxicity and reversal of multidrug resistance in neoplastic cells” (2005).
